Assay results: ChEMBL document CHEMBL4823251, “Structure-Based Exploration of Selectivity for ATM Inhibitors in Huntington's Disease” (J Med Chem, 2021)
pIC50, pKi: −log10 of the molar value. ≈ marks a conversion by molar mass, not a printed value.

Legend:
[1] = target: Phosphatidylinositol 3-kinase catalytic subunit type 3 (Homo sapiens, UniProt Q8NEB9); experiment: Inhibition of full length recombinant GST-tagged human VPS34 expressed in baculovirus expression system using PI/PS as substrate incubated for 60 mins in presence of ATP at Km concentration by luminescence assay
Phosphatidylinositol 3-kinase catalytic subunit type 3, sequence (Q8NEB9 whole entry): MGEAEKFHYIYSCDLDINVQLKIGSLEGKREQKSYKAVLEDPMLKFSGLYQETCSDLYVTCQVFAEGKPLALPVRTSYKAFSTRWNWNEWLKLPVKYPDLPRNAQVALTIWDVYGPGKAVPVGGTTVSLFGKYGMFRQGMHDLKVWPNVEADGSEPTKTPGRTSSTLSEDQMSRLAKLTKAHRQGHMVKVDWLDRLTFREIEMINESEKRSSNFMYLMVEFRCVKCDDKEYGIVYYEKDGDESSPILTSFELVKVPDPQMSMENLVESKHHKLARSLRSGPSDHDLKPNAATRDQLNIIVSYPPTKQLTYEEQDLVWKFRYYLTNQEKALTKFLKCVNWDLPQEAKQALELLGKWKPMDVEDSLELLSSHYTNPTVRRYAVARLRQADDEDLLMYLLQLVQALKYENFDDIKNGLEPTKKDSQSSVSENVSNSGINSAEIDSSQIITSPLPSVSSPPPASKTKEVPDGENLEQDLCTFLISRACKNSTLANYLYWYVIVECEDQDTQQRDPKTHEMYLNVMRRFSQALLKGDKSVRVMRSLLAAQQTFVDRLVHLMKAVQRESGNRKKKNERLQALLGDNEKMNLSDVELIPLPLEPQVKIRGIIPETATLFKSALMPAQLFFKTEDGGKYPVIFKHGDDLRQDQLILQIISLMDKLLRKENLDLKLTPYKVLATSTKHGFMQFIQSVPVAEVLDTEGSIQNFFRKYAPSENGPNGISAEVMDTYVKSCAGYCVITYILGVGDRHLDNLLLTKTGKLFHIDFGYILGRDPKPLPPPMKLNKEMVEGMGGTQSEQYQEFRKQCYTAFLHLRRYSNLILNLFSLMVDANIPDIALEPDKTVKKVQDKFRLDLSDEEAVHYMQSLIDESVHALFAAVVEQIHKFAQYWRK

[2] = Kinetic solubility of the compound in pH 7.4 PBS buffer incubated for 2 hrs using orbital shaker by LC-UV mass spectrometry; format: physicochemical; conditions: read-out: Kinetic_solubility
How it was run: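 Shaken on an orbital shaker for 2 h at room temperature, then filtered. Filtrate analysed by LC-UV with MS confirmation, calibrated against 200 μM and 10 μM DMSO dilutions.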

[3] = target: T1, Serine-protein kinase ATM (Homo sapiens, UniProt Q13315); experiment: Inhibition of full length recombinant FLAG-tagged human ATM assessed as decrease in p53 S15 phosphorylation using full length myc-tagged p53 as substrate incubated for 30 mins in presence of ATP by ELISA
T1 sequence (Q13315 whole entry): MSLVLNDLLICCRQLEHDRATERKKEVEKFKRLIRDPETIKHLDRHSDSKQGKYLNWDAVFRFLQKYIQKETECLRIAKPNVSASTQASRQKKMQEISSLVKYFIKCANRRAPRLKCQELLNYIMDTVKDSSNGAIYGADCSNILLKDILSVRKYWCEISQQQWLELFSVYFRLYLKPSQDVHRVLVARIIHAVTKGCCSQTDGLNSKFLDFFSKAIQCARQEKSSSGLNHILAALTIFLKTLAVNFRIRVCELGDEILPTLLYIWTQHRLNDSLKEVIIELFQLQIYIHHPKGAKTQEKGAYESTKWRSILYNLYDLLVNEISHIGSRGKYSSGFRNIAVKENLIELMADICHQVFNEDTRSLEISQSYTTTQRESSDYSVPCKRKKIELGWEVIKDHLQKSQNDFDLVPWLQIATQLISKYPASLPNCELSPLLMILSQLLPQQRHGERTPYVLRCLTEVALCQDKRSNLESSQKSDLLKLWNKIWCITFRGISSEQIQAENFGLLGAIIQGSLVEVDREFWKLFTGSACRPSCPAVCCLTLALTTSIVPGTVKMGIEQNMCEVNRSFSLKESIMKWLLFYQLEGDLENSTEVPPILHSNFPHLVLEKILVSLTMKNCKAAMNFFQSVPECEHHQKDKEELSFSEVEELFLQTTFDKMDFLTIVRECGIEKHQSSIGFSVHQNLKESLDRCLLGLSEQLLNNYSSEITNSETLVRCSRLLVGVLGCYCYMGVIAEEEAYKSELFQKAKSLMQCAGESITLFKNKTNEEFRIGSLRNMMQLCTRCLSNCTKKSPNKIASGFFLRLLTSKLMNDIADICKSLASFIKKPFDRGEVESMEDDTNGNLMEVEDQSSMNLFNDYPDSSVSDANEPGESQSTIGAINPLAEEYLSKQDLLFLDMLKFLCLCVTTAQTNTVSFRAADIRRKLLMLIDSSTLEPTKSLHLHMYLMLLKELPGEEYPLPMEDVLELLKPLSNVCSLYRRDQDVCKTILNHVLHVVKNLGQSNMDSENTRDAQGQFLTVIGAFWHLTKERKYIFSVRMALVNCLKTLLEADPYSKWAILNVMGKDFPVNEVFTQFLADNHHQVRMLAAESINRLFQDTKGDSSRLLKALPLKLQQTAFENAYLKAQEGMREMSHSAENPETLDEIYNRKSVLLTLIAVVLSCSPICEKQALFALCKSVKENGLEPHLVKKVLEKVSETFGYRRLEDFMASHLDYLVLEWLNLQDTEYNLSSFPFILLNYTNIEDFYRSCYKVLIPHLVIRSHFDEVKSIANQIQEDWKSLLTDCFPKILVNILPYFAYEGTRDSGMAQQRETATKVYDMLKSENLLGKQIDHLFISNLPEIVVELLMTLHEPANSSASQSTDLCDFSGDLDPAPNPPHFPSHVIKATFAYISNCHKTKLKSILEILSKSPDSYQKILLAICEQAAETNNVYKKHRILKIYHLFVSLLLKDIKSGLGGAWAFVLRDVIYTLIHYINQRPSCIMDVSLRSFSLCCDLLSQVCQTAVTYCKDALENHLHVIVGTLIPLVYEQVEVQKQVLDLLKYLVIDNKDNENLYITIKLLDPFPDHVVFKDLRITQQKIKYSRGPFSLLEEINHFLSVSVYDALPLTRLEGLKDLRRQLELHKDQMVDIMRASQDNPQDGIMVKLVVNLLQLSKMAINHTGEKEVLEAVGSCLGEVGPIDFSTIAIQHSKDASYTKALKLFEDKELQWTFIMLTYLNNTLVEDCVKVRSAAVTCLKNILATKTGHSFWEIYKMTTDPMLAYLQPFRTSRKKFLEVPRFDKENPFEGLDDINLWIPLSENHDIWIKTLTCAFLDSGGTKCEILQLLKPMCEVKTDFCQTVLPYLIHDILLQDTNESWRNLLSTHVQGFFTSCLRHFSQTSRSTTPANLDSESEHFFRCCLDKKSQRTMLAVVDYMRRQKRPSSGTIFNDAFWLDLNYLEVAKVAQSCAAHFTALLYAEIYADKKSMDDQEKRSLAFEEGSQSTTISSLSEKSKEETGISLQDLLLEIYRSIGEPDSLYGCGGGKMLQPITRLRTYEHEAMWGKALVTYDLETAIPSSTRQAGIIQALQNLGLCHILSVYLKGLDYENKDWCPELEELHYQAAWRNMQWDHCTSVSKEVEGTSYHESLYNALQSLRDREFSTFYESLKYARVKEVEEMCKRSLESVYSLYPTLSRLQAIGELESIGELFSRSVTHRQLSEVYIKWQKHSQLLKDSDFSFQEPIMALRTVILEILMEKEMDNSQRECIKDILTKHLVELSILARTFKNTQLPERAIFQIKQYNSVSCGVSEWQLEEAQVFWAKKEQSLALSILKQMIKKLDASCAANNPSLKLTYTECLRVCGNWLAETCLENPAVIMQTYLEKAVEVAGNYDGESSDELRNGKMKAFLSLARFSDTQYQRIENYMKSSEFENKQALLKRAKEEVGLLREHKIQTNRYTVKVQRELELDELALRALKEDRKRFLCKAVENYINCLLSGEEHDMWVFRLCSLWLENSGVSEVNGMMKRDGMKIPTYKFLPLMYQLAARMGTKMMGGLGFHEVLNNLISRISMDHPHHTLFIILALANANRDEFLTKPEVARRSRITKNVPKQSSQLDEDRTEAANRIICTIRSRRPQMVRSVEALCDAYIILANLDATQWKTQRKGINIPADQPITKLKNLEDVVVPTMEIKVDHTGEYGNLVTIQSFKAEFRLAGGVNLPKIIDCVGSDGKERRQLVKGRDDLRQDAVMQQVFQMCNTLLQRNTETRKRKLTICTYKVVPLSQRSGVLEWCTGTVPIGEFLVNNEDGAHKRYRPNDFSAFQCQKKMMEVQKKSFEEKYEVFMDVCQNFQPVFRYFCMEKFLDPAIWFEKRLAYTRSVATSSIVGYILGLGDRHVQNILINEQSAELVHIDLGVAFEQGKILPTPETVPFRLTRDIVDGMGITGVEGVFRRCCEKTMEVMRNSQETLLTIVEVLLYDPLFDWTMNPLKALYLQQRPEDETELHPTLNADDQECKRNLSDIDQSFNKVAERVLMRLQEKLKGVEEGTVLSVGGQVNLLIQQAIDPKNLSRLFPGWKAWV
How it was run: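 Buffer was 25 mM HEPES pH 7.5 with MgCl₂, MnCl₂, Brij-35, glycerol, BSA and DTT (0.1% DMSO); reaction ran 30 min at 20 °C and was stopped with 70 mM EDTA. Product captured on anti-myc-coated plates and detected with anti-p53 pS15, HRP secondary and TMB, absorbance at 450 nm.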

[4] = target: T1, Serine-protein kinase ATM; experiment: Inhibition of ATM in human U2OS cells assessed as reduction in etoposide-stimulated KAP1 phosphorylation incubated for 60 mins by immunoreactivity assay; format: cell-based
How it was run: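 U2OS cells plated overnight at 6k cells/well (37 °C, 5% CO₂), then treated with compound titrations (0.3% DMSO) plus 100 μM etoposide for 60 min. Cells fixed in cold methanol and stained for phospho-KAP1 and total KAP1 using IRDye secondaries on a LI-COR Odyssey. IC50 is the mean of at least two experiments.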

Homo sapiens = species on record: Homo sapiens; experiment: Selectivity ratio of Ki for full length recombinant GST-tagged VPS34 expressed in baculovirus expression system using PI/PS as substrate incubated for 60 mins in presence of ATP at Km concentration by luminescence assay to Ki for full length recombinant FLAG-tagged human ATM assessed as decrease in p53 S15 phosphorylation using full length myc-tagged p53 as substrate incubated for 30 mins in presence of ATP by ELISA
How it was run: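 ADP-Glo luminescence read-out. ATM reaction: 0.75 nM enzyme, 25 nM myc-p53, 10 μM ATP, 30 min at 20 °C, p53 S15 phosphorylation by ELISA. Ki values are means of at least two experiments.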

[5] = Effective efflux ratio of apparent permeability across basolateral to apical over apical to basolateral side in MDCK-MDR1 cells assessed as efflux ratio after 1 hr by LC-MS/MS analysis; format: ADME, cell-based, Canis lupus familiaris; conditions: dog, mdck-mdr1, 1 h
How it was run: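 MDCKII MDR1 and wild-type cells seeded at 2 × 10⁵ cells/well in Transwells, cultured 3 days. Test compounds 10 μM in HBSS with 25 mM HEPES pH 7.4, dosed apical or basolateral in duplicate, 1 h at 37 °C. Lucifer yellow monolayer check, wells above 100 nm/s rejected. LC–MS/MS read-out. ER = Papp B>A/A>B. EER = MDR1 ER over wild-type ER.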

[6] = Apparent permeability across apical to basolateral side in MDCK-MDR1 cells after 1 hr by LC-MS/MS analysis; format: ADME, cell-based, Canis lupus familiaris; conditions: dog
How it was run: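 MDCKII-MDR1 and wild-type cells seeded at 2 × 10⁵ cells/well on Transwells and cultured 3 days. Test compound at 10 μM in HBSS with 25 mM HEPES, pH 7.4, added apical or basolateral in duplicate. Lucifer yellow used as integrity check; wells above 100 nm/s rejected. Sampled after 1 h at 37 °C and quantified by LC–MS/MS. Papp taken from the apical-to-basal direction.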

[7] = Intrinsic clearance in C57Bl/6 mouse pooled liver microsomes at 1 uM measured up to 40 mins in presence of NADPH by LC-MS/MS analysis; format: ADME, Microsome; conditions: read-out: CLH
How it was run: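 Reaction started with 1 mM NADPH. Sampled at 0, 5, 10, 20 and 40 min, quenched in acetonitrile with internal standard, and analysed by LC–MS/MS.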

[8] = target: DNA-dependent protein kinase catalytic subunit (Homo sapiens, UniProt P78527); experiment: Inhibition of DNA-PK isolated from human HeLa nuclear extract using full length His-tagged p53 as substrate measured after 75 mins in presence of ATP by HTRF assay; format: subcellular, Nucleus
How it was run: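 Buffer was 50 mM HEPES pH 7.5, 5 mM MgCl₂, 0.01% Brij35, 1 mM DTT and 1 μg/mL sheared calf thymus DNA; reaction ran 75 min at 20 °C. Stopped with d2-anti-6HIS and cryptate anti-phospho-p53 antibodies in KF/EDTA buffer. Read at 665/620 nm after 7 h.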

[9] = target: Serine/threonine-protein kinase ATR (Homo sapiens, UniProt Q13535); experiment: Inhibition of ATR in human HT-29 cells assessed as reduction in CHK1 phosphorylation incubated for 4 hrs; format: cell-based
How it was run: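 HT29 cells seeded at 25k/well overnight, then treated with compound titrations (0.3% DMSO) plus 10 μM gemcitabine for 4 h. Cells fixed in paraformaldehyde, permeabilized with Triton-X, and stained for phospho-Chk1 and total Chk1 using LI-COR IRDye detection. Ratio normalized to DMSO and 30 μM AZ-20 controls. IC50 is the mean of at least two experiments.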

[10] = Aqueous solubility of the compound in pH 7.4; format: physicochemical; conditions: buffer

| SMILES | pKi [1] | solubility kinetic at 2 h [2] [µg/mL] | pKi [3] | pIC50 [4] | Ratio Ki (Homo sapiens) | Ratio [5] | Papp A→B at 1 h [6] [×10⁻⁶ cm/s] | CLint scaled at 1 µM [7] [mL/min/kg] | pKi [8] | pIC50 [9] | solubility [10] [µg/mL] |
| --- | --- | --- | --- | --- | --- | --- | --- | --- | --- | --- | --- |
| O=c1cc(N2CCOCC2)cc(N2CCC[C@H]2Cc2ccccc2)[nH]1 | 6.20 | > 55 | < 6.05 | < 4.52 | > 1 |  |  |  |  |  |  |
| O=c1cc(N2CCOCC2)cc(N2CCC[C@@H]2Cc2ccccc2)[nH]1 | 8.05 | > 68 | 8.22 |  | 1 | 4.8 | 59.9 | 115 |  |  |  |
| COc1ccc2c(c1)Cc1cccc(-c3cc(N4CCOCC4)[nH]c(=O)c3)c1S2 |  |  | < 6.00 | < 4.52 |  |  |  |  |  |  |  |
| C[C@@H]1CN(c2cc(N3C[C@@H]4C[C@@H]4[C@@H]3Cc3ccccc3)[nH]c(=O)c2)CCO1 | 6.12 | 23 (≈ 62.9 µM) |  |  |  |  |  |  | 8.15 | 4.89 |  |
| O=c1cc(N2CCOCC2)cc(N2C[C@@H]3C[C@@H]3[C@@H]2Cc2ccccc2)[nH]1 | 8.40 | 52 (≈ 148 µM) | 9.52 | 6.82 | 13 | 2.9 | 81.2 | 177 |  |  |  |
| C[C@@H]1CN(c2cc(=O)[nH]c(N3C[C@@H]4C[C@@H]4[C@@H]3Cc3ccccc3)n2)CCO1 | 5.82 | < 2 | 9.05 |  | 1700 |  |  |  |  |  |  |
| COc1ccc2c(c1)Cc1cccc(-c3cc(N4CCOCC4)cc(=O)n3C)c1S2 | 6.04 | 10 (≈ 23.8 µM) | < 5.92 | < 4.52 | > 1 |  |  |  |  |  |  |
| O=c1cc(N2CCOCC2)nc(N2C[C@@H]3C[C@@H]3[C@@H]2Cc2ccccc2)[nH]1 | 8.30 | < 2 | 9.22 |  | 8 |  |  |  |  |  |  |
| O=c1cc(N2CCOCC2)cc(N2CC[C@@H](F)[C@@H]2Cc2ccccc2)[nH]1 | 6.96 | > 71 | 8.52 | 5.89 | 43 | 7.2 | 51.8 | < 65 |  |  |  |
| COc1ccc2c(c1)Cc1cccc(-c3cc(=O)cc(N4CCOCC4)o3)c1S2 |  | 11 (≈ 27 µM) |  |  |  |  |  |  |  |  | 1 (≈ 2.45 µM) |
| C[C@@H]1CN(c2cc(=O)[nH]c(N3CCCCC[C@@H]3Cc3ccccc3)n2)CCO1 | 6.08 | 11 (≈ 28.8 µM) | 9.00 |  | 840 |  |  |  |  |  |  |
| C[C@@H]1CN(c2cc(N3CCCCC[C@@H]3Cc3ccccc3)[nH]c(=O)c2)CCO1 | 5.74 | 70 (≈ 183 µM) | 9.00 | 5.80 | 200 |  |  |  |  |  |  |
| COc1ccc2c(c1)Cc1cccc(-c3cc(O)nc(N4CCOCC4)n3)c1S2 | 7.46 | 4 (≈ 9.82 µM) | 7.60 | 5.17 | 1 |  |  |  |  |  |  |
| COc1ccc2c(c1)Cc1cccc(-c3cc(N4CCOCC4)nc(O)n3)c1S2 | 5.48 | < 2 | 6.80 | < 4.52 | 21 |  |  |  |  |  |  |
| O=c1cc(N2CCOCC2)cc(N2CCC(Cc3ccccc3)C2)[nH]1 (stereo unspecified) |  | 5 (≈ 14.7 µM) | < 5.92 | < 4.52 |  |  |  |  |  |  |  |
| O=c1cc(N2CCOCC2)cc(N2CCCC2Cc2ccccc2)[nH]1 (racemic) | 7.31 | > 68 | 7.52 | 5.40 | 2 |  |  |  |  |  |  |
| C[C@@H]1CN(c2cc(=O)[nH]c(N3C[C@H]4C[C@H]4[C@@H]3Cc3ccccc3)n2)CCO1 | 6.06 | 48 (≈ 131 µM) | 8.70 |  | 490 |  |  |  |  |  |  |
| COc1ccc2c(c1)Cc1cccc(-c3cc(N4CCOCC4)cc(OC)n3)c1S2 | < 5.30 | < 2 | < 5.80 | < 4.52 | > 3 |  |  |  |  |  |  |
| O=c1cc(N2CCOCC2)cc(N2CCCC[C@@H]2Cc2ccccc2)[nH]1 | 6.77 | 59 (≈ 167 µM) |  |  |  |  |  |  |  | 5.10 |  |
| O=c1cc(N2CCOCC2)nc(N2CCCCC[C@@H]2Cc2ccccc2)[nH]1 | 8.10 | 48 (≈ 130 µM) | 10.00 | 6.70 | 80 | 3.1 | 58.1 | 287 |  |  |  |

More lines, now with the values ahead:

| pKi [1] | solubility kinetic at 2 h [2] [µg/mL] | pKi [3] | pIC50 [4] | Ratio Ki (Homo sapiens) | Ratio [5] | Papp A→B at 1 h [6] [×10⁻⁶ cm/s] | CLint scaled at 1 µM [7] [mL/min/kg] | pKi [8] | pIC50 [9] | solubility [10] [µg/mL] | SMILES |
| --- | --- | --- | --- | --- | --- | --- | --- | --- | --- | --- | --- |
| < 5.30 | 62 (≈ 170 µM) |  |  |  |  |  |  |  |  |  | C[C@@H]1CN(c2cc(N3C[C@H]4C[C@H]4[C@@H]3Cc3ccccc3)[nH]c(=O)c2)CCO1 |
| 6.57 | 59 (≈ 173 µM) | 7.06 | < 4.52 | 3 |  |  |  |  |  |  | Oc1cc(N2CCC[C@@H]2Cc2ccccc2)nc(N2CCOCC2)n1 |
|  | 72 (≈ 195 µM) | 7.64 | 5.46 |  | 12 | 31.9 | < 65 |  |  |  | CO[C@@H]1CCN(c2cc(N3CCOCC3)cc(=O)[nH]2)[C@H]1Cc1ccccc1 |
| 7.80 | 34 (≈ 99.9 µM) | 9.00 | 6.30 | 16 | 4.5 | 77.5 | 261 |  |  |  | Oc1cc(N2CCOCC2)nc(N2CCC[C@@H]2Cc2ccccc2)n1 |
| < 5.30 | 2 (≈ 4.91 µM) | < 5.80 | < 4.52 |  |  |  |  |  |  |  | COc1ccc2c(c1)Cc1cccc(-c3nc(O)cc(N4CCOCC4)n3)c1S2 |
| 6.89 | 14 (≈ 34.4 µM) | 8.40 | 6.06 | 33 |  |  |  |  |  |  | COc1ccc2c(c1)Cc1cccc(-c3cc(N4CCOCC4)cc(=O)[nH]3)c1S2 |
| 7.68 | 54 (≈ 153 µM) | 9.70 | 6.89 | 105 |  |  |  |  |  |  | O=c1cc(N2CCOCC2)nc(N2C[C@H]3C[C@H]3[C@@H]2Cc2ccccc2)[nH]1 |
| 7.41 | 65 (≈ 173 µM) | 8.22 |  | 6.5 | 2.6 | 75.2 | < 65 |  |  |  | O=c1cc(N2CCOCC2)cc(N2CCC(F)(F)[C@@H]2Cc2ccccc2)[nH]1 |
|  | 3 (≈ 7.38 µM) | 6.96 | < 4.52 |  |  |  |  |  |  |  | COc1ccc2c(c1)Cc1cccc(-c3cc(=O)cc(N4CCOCC4)[nH]3)c1S2 |
